Experimental data published in publication PMC3081976 (Bioorganic & medicinal chemistry letters, 2010).

Test: Rat pharmacokinetics
Format: in vivo, Sprague-Dawley rats
Conditions: Sprague-Dawley, plasma; for clearance: iv, 1 mg/kg
Outline: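 Sprague-Dawley rats (n = 3) received the test compound intravenously at 1 mg/kg; a separate oral gavage arm used 2 mg/kg. Blood was sampled at 5, 15, 30 min and 1, 2, 4, 6, 8 h into EDTA tubes and centrifuged to plasma. Plasma proteins were precipitated with acetonitrile and drug was quantified by LC-MS/MS. CL and t1/2 came from noncompartmental analysis.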

SMILES | half-life | clearance
Cc1nc(C)n(-c2ccc(Nc3cc(-c4ccn(C)n4)c(Cl)cn3)cc2)n1 [Compound 15] | 1.3 h | 9 mL/min/kg
Cn1ccc(-c2cc(Nc3ccc(-n4cnc(N5CCOCC5)n4)cc3)ncc2Cl)n1 [Compound 16] | 6.5 h | 0.9 mL/min/kg
Cc1ccc(-c2ncn(-c3ccc(Nc4cc(-c5ccn(C)n5)c(F)cn4)cc3)n2)cn1 [Compound 20] | 2.3 h | 4.2 mL/min/kg
Cn1ccc(-c2cc(Nc3ccc(-n4cnc(-c5ccccn5)n4)cc3)ncc2F)n1 [Compound 21] | 3.4 h | 4 mL/min/kg
Cc1nc(C)n(-c2ccc(Nc3cc(-c4nn(C)cc4-c4ccc(F)cc4)ccn3)cc2)n1 [Compound 37] | 1.5 h | 6.4 mL/min/kg
